# Data from PubChem BioAssay AID804 (SRMLSC, 2007).
# The campaign covered roughly 140,000 compounds. About 710 (0.51%) were called active.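 The calls were made as follows: active = inhibition above a set limit, 3 SD over the mean compound inhibition (cut at about 44% in these data); inactive = the rest.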 For the sample, actives were picked, then their nearest neighbours and some compounds at random.
# Assay: growth inhibitors of yeast BB579 in restrictive medium, primary screen, yeast lifespan-shortening project, S. cerevisiae (AID 804)
# Conditions: OD615, 48 h, at 10 µM, hits give high values
# Summary of the method: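 Test system: S. cerevisiae DeaD strain BB579 yeast; Medium: restrictive CSMM-D medium; Compound: one dose, 10 µM compound with 0.25% DMSO; Incubation: 4 h cell preincubation, 48 h compound exposure, 30 °C humidified; Signal: OD at 615 nm; Benchmarks: amphotericin B at 10 µg/mL as positive control.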
row,SMILES,inhibition
1,Cc1cc2cc(CNC(=O)c3cccs3)ccc2[nH]1,-4.49% (inactive)
2,Cc1ccc(CCC(=O)Nc2ncc(Cc3cc(Cl)ccc3Cl)s2)o1,-66.6% (inactive)
3,O=C(NC(Nc1nc2ccc([N+](=O)[O-])cc2s1)(C(F)(F)F)C(F)(F)F)c1ccccc1,77.5% (active)
4,CCOC(=O)C1=C(C)OC(N)=C(C#N)C1c1cncc(-c2ccc(F)cc2)c1 (stereo unspecified),-36.2% (inactive)
5,Cc1ccc(OC(=O)CCC(=O)Nc2ccc(Br)cc2)cc1,3.42% (inactive)
6,N=c1oc2ccccc2cc1C(=O)N/N=C/c1ccccc1,-35.6% (inactive)
7,C/C(CC(=O)Nc1ccc(Cl)cc1)=N\NC(=O)C(=O)NCCO,-6.42% (inactive)
8,Cc1c(Cl)cccc1NC(=O)Nc1ccc(C(=O)N2CCCC2)cc1,-7.32% (inactive)
9,COc1ccc(Cc2nnc(N/N=C/c3ccccc3O)[nH]c2=O)cc1OC,-57% (inactive)
10,COc1ccc(-c2[nH]ncc2/C=N/NC(=O)c2cc(Br)ccc2O)c(OC)c1,-15.9% (inactive)
11,C=C1c2cc(CC)ccc2NC(=O)N1c1ccc(C)cc1,23.4% (inactive)
12,COc1ccc2nc(Nc3nc(-c4cc5ccccc5oc4=O)cs3)sc2c1,-1.96% (inactive)
13,CC1CCN(c2ccc(C(=O)Nc3nnc(C4CC4)s3)cc2[N+](=O)[O-])CC1,-33% (inactive)
14,COC(=O)c1ccccc1NC(=S)NC(=O)c1ccccc1F,-31.5% (inactive)
15,COC(=O)c1ccc(C(=O)OC)c(NC(=S)N2CCN(c3ccc(F)cc3)CC2)c1,-49.1% (inactive)
16,COc1ccc(/C=C/C(=O)c2ccc(OC)cc2O)cc1,-54.2% (inactive)
17,Cc1nc2ccc(C(=O)O)cc2[nH]1,44.4% (active)
18,CCn1ncc(CNC(=O)C2(C)CC2(Br)Br)c1C (stereo unspecified),-38.8% (inactive)
19,CCc1ccc2c(c1)C(c1ccc([N+](=O)[O-])cc1)=NNC(c1ccccc1)=N2,-23.5% (inactive)
20,Nc1nc(SCC(=O)NN(c2ccccc2)c2ccccc2)n[nH]1,-6.56% (inactive)
21,S=C(NCc1ccc(Cl)cc1)NC1CCCCC1,-27.3% (inactive)
22,COc1ccc(CN2CN(C(C)C)CSC2=S)cc1,68.5% (active)
23,O=C(Nc1ccc2ccccc2c1)/C(=C/c1cccc(Br)c1)NC(=O)c1ccco1,-32.8% (inactive)

row,SMILES,inhibition
1,COc1ccc2nc(SCc3ccccc3)nc(C)c2c1,-34.5% (inactive)
2,COc1ccc2nc(/N=C(\N)NC(=O)Nc3ccccc3)nc(C)c2c1,68.3% (active)
3,S=C(NCc1ccc(Cl)cc1)NC12CC3CC(CC(C3)C1)C2,50% (active)
4,COC(=O)C(NC(=O)c1ccc(OC)cc1)(Nc1ncc(S(=O)(=O)c2ccc([N+](=O)[O-])cc2)s1)C(F)(F)F (stereo unspecified),-39.1% (inactive)
5,O=c1[nH]cnc2c1c(-c1ccccc1)cn2-c1ccc(F)cc1,-19.6% (inactive)
6,COC(=O)Cc1ccc(NC(=S)NCc2ccc(Cl)cc2)cc1,-19.1% (inactive)
7,Cn1c(=O)c(Sc2ccc(Cl)cc2)c(O)c2ccccc21,-21.7% (inactive)
8,CCOc1cc(N2CCOCC2)c(OCC)cc1NC(=O)COc1cccc2cccnc12,67.1% (active)
9,Cc1ccc(C(=O)OCc2nc(N)nc(Nc3ccccc3C)n2)cc1,-34.8% (inactive)
10,OC(CNCC1CCCO1)Cn1c2ccc(Br)cc2c2cc(Br)ccc21 (stereo unspecified),98.7% (active)
11,COc1ccc(-n2nnnc2-c2nc3ccccc3s2)cc1,-33.6% (inactive)
12,O=c1c(Cl)c(NCc2ccc(F)cc2Cl)cnn1C12CC3CC(CC(C3)C1)C2,-27.1% (inactive)
13,Fc1ccc2c(c1)C(c1cccnc1)=NNC(c1cccs1)=N2,-47.9% (inactive)
14,O=C(Nc1ncccn1)c1cccs1,-21.9% (inactive)
15,CCOc1cc(N2CCOCC2)c(OCC)cc1NC(=O)COC(=O)[C@H](Cc1c[nH]c2ccccc12)NC(C)=O,-16% (inactive)
16,CC(C)CNC(=S)Nc1ccc(F)cc1,14.5% (inactive)
17,COc1ccc(C(=O)C[n+]2ccc(C)cc2)cc1,-28.4% (inactive)
18,Cc1cc(Cl)ccc1NC(=S)N1CCC(C(N)=O)(N2CCCCC2)CC1,1.37% (inactive)
19,CCCc1cc(-c2nc(-c3ccc(C)cc3)cs2)ccn1,6.88% (inactive)
20,COc1cccc(/C=N\NC(=O)C2=NNC(=O)C2C)c1O (stereo unspecified),1.19% (inactive)
21,CCN(CC)CCn1c2ccc(Cl)cc2c2nc(C)sc21,-1.41% (inactive)
22,Cc1c(C=O)c2ccccn2c1C(=O)c1ccncc1,43.9% (active)
23,COc1ccc(C(=O)/C=C/c2ccc(OC3CSC3)cc2)cc1,-16.1% (inactive)

row,SMILES,inhibition
1,CC1(C)CC(=O)C(N=Nc2ccc(S(=O)(=O)N3CCCCCC3)cc2)=C(O)C1,-5.4% (inactive)
2,Oc1c(CN2CCN(c3ccc(F)cc3)CC2)cc(Cl)c2cccnc12,99.3% (active)
3,Cn1c(CNC(=O)c2ccccc2F)nnc1SCc1ccc(F)cc1,6.65% (inactive)
4,Cc1ccc(S(=O)(=O)N(C)C)cc1NC(=O)/C=C/c1cccs1,-48% (inactive)
5,CC(Oc1ccc2ccccc2c1)C(=O)NNC(=S)NC(=O)c1ccco1 (stereo unspecified),98.2% (active)
6,COc1ccc(C(=O)O/N=C(\N)Cc2ccc(Cl)cc2Cl)cc1OC,-25.8% (inactive)
7,CN1CCC(=NNC(=O)c2ccc(N(Cc3ccc(Cl)cc3)S(C)(=O)=O)cc2)CC1,-8.48% (inactive)
8,Oc1c(Cl)cc(Cl)c(Cl)c1Cc1c(O)c(Cl)cc(Cl)c1Cl,71.3% (active)
9,O=C(COC(=O)/C=C/c1cn(-c2ccccc2)nc1-c1cccnc1)Nc1ccc(Cl)cc1Cl,-21.4% (inactive)
10,CC1CN/C(=C\C(=O)c2ccc(Br)cc2)C(=O)N1 (stereo unspecified),-42.4% (inactive)
11,CCCCC1N2CC3([N+](=O)[O-])CN1CC([N+](=O)[O-])(C2)C3(C)C (stereo unspecified),-27.8% (inactive)
12,COc1cc(Br)cc(/C=N/c2ncn[nH]2)c1O,54.7% (active)
13,O=S(=O)(NCCc1ccncc1)c1ccccc1,-4.48% (inactive)
14,COc1cc(OC)c(C(=O)Nc2ccccc2-c2ccccc2)cc1OC,-28.8% (inactive)
15,O=C(Nc1nnc(C2CC2)s1)c1ccccn1,62% (active)
16,CCOC(=O)c1cnc(-n2nc(C)cc2C)nc1NNc1cc(C)nc(-c2ccccc2)n1,63.6% (active)
17,Cn1c(SCC(=O)Nc2cccc(O)c2)nnc1-c1ccc(S(=O)(=O)N2CCOCC2)cc1,2.85% (inactive)
18,O=C1NC(c2ccccc2)=NC1(Nc1ccccn1)C(F)(F)F (stereo unspecified),-3.11% (inactive)
19,COC(=O)c1sc2ncccc2c1OCc1ccc(Cl)cc1Cl,-44.1% (inactive)
20,O=C(CC(=O)Nc1ccc(Cl)c(Cl)c1)N/N=C/c1ccc(O)cc1,-54.1% (inactive)
21,CC(CNc1ccc([N+](=O)[O-])c2cccnc12)Nc1c([N+](=O)[O-])cc(C(F)(F)F)cc1[N+](=O)[O-] (stereo unspecified),-23.5% (inactive)
22,O=C(Nc1ccc2ccccc2c1)/C(=C\c1ccc2c(c1)OCO2)NC(=O)c1ccco1,6.72% (inactive)
23,O=C(COC(=O)CSc1nnc(-c2ccc(Cl)cc2)o1)Nc1cc(Cl)cc(Cl)c1,-26.3% (inactive)

row,SMILES,inhibition
1,CN1c2ccccc2-c2nc3ccccc3n2C1c1ccco1 (stereo unspecified),-46.1% (inactive)
2,COc1ccccc1CN(C)C(=O)C1(c2ccc(Cl)cc2)CC1,-2.98% (inactive)
3,COC(=O)Cn1c(=NC(=O)c2cc(OC)c(OC)c(OC)c2)sc2cc(OC)ccc21,-32.8% (inactive)
4,Cc1nc(N2CCCC2C(=O)O)c2oc3ccccc3c2n1 (stereo unspecified),-21.7% (inactive)
5,O=C(c1cccc(C(=O)N2CCN(c3ccc(F)cc3)CC2)c1)N1CCN(c2ccc(F)cc2)CC1,-61.4% (inactive)
6,O=C(Nc1nc(-c2ccc(-c3ccccc3)cc2)cs1)c1cnccn1,-18.9% (inactive)
7,COc1ccc(C2Nc3ccccc3C(=O)N2c2ccc(F)cc2)cc1Cn1nnc2ccccc21 (stereo unspecified),-29.1% (inactive)
8,Cc1ccc(-c2nn(-c3ccccc3)cc2C(=O)Nc2cccc(S(=O)(=O)N3CCOCC3)c2)cc1,-29% (inactive)
9,COc1ccc(NC(=O)Nc2ccc3nc(C)c(C)nc3c2)cc1,-50.2% (inactive)
10,Oc1ccc(Br)cc1C=Nc1ccc2[nH]ncc2c1,-67.6% (inactive)
11,Cc1ccc(CNC(=O)Cn2c(=O)c3sccc3n(Cc3cccc([N+](=O)[O-])c3)c2=O)cc1,-44.2% (inactive)
12,Cc1ccc(-c2nn(C(C)(C)C)c3ncnc(N)c23)cc1,81.2% (active)
13,CCCc1ccc(OCC(=O)NNC(=S)NC(=O)c2ccco2)cc1,98.5% (active)
14,Cc1nn(C)c(C(=O)NNC(=S)NC2CCCCC2)c1Cl,-11.7% (inactive)
15,O=C(CCc1nc2ccccc2c(=O)[nH]1)OCC(=O)c1cccc(Cl)c1,-13.4% (inactive)
16,CC(=O)N1C(C)c2ccccc2C(C)(C)CC12CCCCC2 (stereo unspecified),-16.3% (inactive)
17,C#CCCCc1nc2ccccc2c(=O)n1N,-33.7% (inactive)
18,CNC(=O)c1cc2c(ccc3ccccc32)oc1=N,87% (active)
19,CCOC(=O)N1CCN(C(=O)c2cc3c(ccc4ccccc43)oc2=O)CC1,4.59% (inactive)
20,Cc1ccc(OCC(=O)Nc2ccccc2Sc2ccc(Cl)cc2)c([N+](=O)[O-])n1,-29.5% (inactive)
21,CCOC(=O)c1sc2nc(C)nc(SCC(N)=O)c2c1C,-20.9% (inactive)
22,CCOC(=O)c1cnc(-n2nc(C)cc2C)nc1-n1nc(C)cc1C,-33.3% (inactive)
